Compounds with a hit are over-represented: about 2.1% of the library has one in this group of screens.
b-catenin transl – alters nuclear translocation of beta-catenin in HeLa cells | immunofluorescence imaging | nuclear translocation activity, % at 5 µM | 190,000 compounds, 0.3% hits;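 active = nuclear translocation activity above 50% at 5 µM, with a well cell count of 50 or more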;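 also: per-cell ratio of nuclear to cytoplasmic median beta-catenin stain intensity; plate controls were DMSO negative control for no effect and GSK-3 inhibitor IX positive control for full effect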
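Assay system: human HeLa cells, native beta-catenin; doses: 5 µM primary, 0.02–20 µM confirmation; incubation: compound treatment 24 h, 37°C, 5% CO2; technique: fluorescence imaging of beta-catenin antibody stain plus DAPI; measure: % activation, nuclear-to-cytoplasmic median beta-catenin signal ratio per cell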
KLF5 inh – suppresses KLF5 promoter-driven expression. DLD-1 KLF5 promoter-luciferase reporter, luminescence. inhibition, % at 5 µM. 290,000 compounds, 0.23% hits;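 active = inhibition above a per-plate limit of that plate's mean compound inhibition plus 3 SD, cut at about 60% in these data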;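 also: 0% = DMSO wells and 100% = LY294002 at 200 µM; higher means less KLF5 promoter-driven luciferase light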
MT stabilize HCS – microtubule stabilization, imaging screen; 200,000 compounds, 0.83% hits; % tubulin-high responders, % at 10 µM; AID 2205; HeLa tubulin immunostaining HCS, 24 h; share of cells brighter than vehicle mean+2SD;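 active = plate Z-score above 3 for both tubulin-high and condensed-nucleus cell shares, with cell loss under 80%, at 10 µM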;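 also: anti alpha tubulin signal scored within the nucleus-defined area of each cell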
Ba/F3 V617F tox – reduce viability of Ba/F3 cells dependent on JAK2V617F; Ba/F3 EpoR-JAK2V617F viability, ATP luminescence; inhibition, % at 5.6 µM; 220,000 compounds, 1.1% hits; AID 1446;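 active = inhibition above the campaign mean plus 3 SD over all tested compounds, cut at about 24% in these data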;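 also: cytokine-independent growth of Ba/F3 cells driven by EpoR plus mutant JAK2; 0% = DMSO-treated cells and 100% = JAK inhibitor I control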
BaF3 tox – reduces parental Ba/F3 cell viability, JAK2V617F counter-screen; CellTiter-Glo ATP luminescence; inhibition, % at 5.6 µM; 220,000 compounds, 1.1% hits; AID 1486;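 active = inhibition above a per-campaign cutoff, the mean inhibition of all tested compounds plus 3 SD, cut at about 27% in these data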;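 also: 0% = DMSO wells and 100% = JAK Inhibitor I control wells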
IEC-6 tox-1 – counter-screen for KLF5 inhibitors: cytotoxicity in IEC-6 cells. AID 1825. IEC-6 cytotoxicity, luminescence viability. 290,000 compounds, 0.78% hits. inhibition, % at 5 µM;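 also: 0% = plate median of test compound wells and 100% = cytotoxic reference compound wells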
KLF5 confirm – KLF5 inhibition, confirmation assay | shares compounds with KLF5 inh | DLD-1 KLF5 promoter firefly luciferase reporter, luminescence | inhibition, % at 4 µM | 610 compounds, 79% hits;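 active = inhibition above a set limit taken from the earlier primary screen, cut at about 63% in these data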;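 also: 0% = DMSO wells and 100% = LY294002 at 200 µM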
IEC-6 tox-2 – counter-screen for KLF5 inhibitors: cytotoxicity in rat IEC-6 cells; IEC-6 rat intestinal cells, viability luminescence; inhibition, % at 4 µM; 610 compounds, 56% hits; AID 1905; shares compounds with KLF5 inh; in the data active = inhibition above about 23%;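 also: cells exposed to compounds for 48 hours before viability read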
IEC-6 cytotox cf – confirmation of cytotoxic compounds in rat IEC-6 intestinal epithelial cells. shares compounds with IEC-6 tox-1. IEC-6 rat intestinal epithelial viability, luminescence. inhibition, % at 5 µM. 1,900 compounds, 63% hits. AID 1907;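 also: 0% = vehicle and 100% = reference cytotoxic drug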
* hit, by the source's call; . = no result shown. Rule as the data show it, unless noted: active = inhibition above about 22%; inactive = the rest.

SMILES	b-catenin transl	KLF5 inh	MT stabilize HCS	Ba/F3 V617F tox	BaF3 tox	IEC-6 tox-1	IEC-6 cytotox cf	others
CCCCCCCCCC[n+]1cccc2c3ccccc3ccc21	.	96*	48	101*	92*	52*	36*	KLF5 confirm=65*;IEC-6 tox-2=38*
O=C(N/N=C/c1cc(Cl)cc(Cl)c1O)c1ccncc1	-2	77*	.	2	-4	19	.	KLF5 confirm=35;IEC-6 tox-2=7
Nc1ccc(-c2nc3ccc(C(=O)O)cc3s2)cc1	0	109*	7	-1	0	-3	.	KLF5 confirm=105*;IEC-6 tox-2=-7
CCn1c2ccccc2c2cc(Nc3cc(C)nc4ncnn34)ccc21	94*	75*	10	84*	86*	94*	72*	KLF5 confirm=82*;IEC-6 tox-2=72*
COc1cccc(Nc2nnc(SCC(=O)N(CC(C)C)CC(C)C)s2)c1	-4	-20	2	0	6	2	.
O=C(N/N=C/c1cc(Br)ccc1O)c1ccncc1	3	84*	.	6	4	22*	29*	KLF5 confirm=89*;IEC-6 tox-2=11
COc1ccc(OC)c(NS(=O)(=O)c2ccc(N3CCCC3=O)cc2)c1	147*	83*	22*	79*	81*	88*	53*	KLF5 confirm=83*;IEC-6 tox-2=62*
CSc1nsc(N/N=C/c2ccccc2)c1C#N	2	-6	3	0	5	34*	33*
Cc1ccccc1OCC(=O)NNC(=O)Nc1ccc(Cl)cc1	76*	-1	3	1	7	67*	29*
Cc1nnc(N/N=C\c2ccc(-c3ccccc3[N+](=O)[O-])o2)n1N	-4	-85	4	2	11	58*	-5
O=C(N/N=C/c1cc(Br)c(O)c(Br)c1O)c1ccc2c(c1)OCCO2	.	-20	.	.	.	12	.
CCN(c1ccc(NC(=O)CCNC(=O)c2ccco2)cc1)C(C)C	1	-24	1	2	5	-9	.
CC(=O)Nc1ccc(OCCC[n+]2ccccc2)cc1	-1	-33	3	-6	-1	-3	.
Cc1c(C(=O)N(C)C2CCCCC2)sc2ncnc(N3CCN(c4ccccc4)CC3)c12	.	-19	.	.	.	3	.
O=C(CNC(=O)c1ccco1)N=Nc1c(O)n(CCc2ccccc2)c2ccccc12	0	71*	.	74*	68*	85*	67*	KLF5 confirm=83*;IEC-6 tox-2=72*
Cc1ccc(C(=O)Nc2ccc3c(c2)OCCO3)c(Cl)c1	.	78*	.	.	.	3	.	KLF5 confirm=38;IEC-6 tox-2=6
CCCNC(=O)c1cc2c3ccccc3n(C)c2s1	-2	-6	0	-1	8	5	.
CCOc1c(C)cnc2c1c(=O)n(Cc1c(F)cccc1Cl)c(=O)n2C	.	-20	.	.	.	-4	.
O=C1C(=O)N(c2nccs2)C(c2ccccc2)/C1=C(\O)c1ccc2c(c1)OCCO2 (configuration not stated)	.	74*	.	.	.	-2	.	KLF5 confirm=54;IEC-6 tox-2=8
Cc1c(C(=O)OCCOC(C)C)[nH]c2c1C(=O)CC(c1ccco1)C2 (configuration not stated)	118*	77*	6	81*	86*	89*	60*	KLF5 confirm=85*;IEC-6 tox-2=67*
CCOc1ccc2c(c1)C(C)=CC(C)(C)N2S(=O)(=O)c1ccc(C)cc1	44	68*	6	79*	77*	90*	59*	KLF5 confirm=91*;IEC-6 tox-2=55*
Cc1ccc(S(=O)(=O)Oc2ccccc2/C=N/NC(N)=S)cc1	33	65*	32	82*	71*	58*	-1	KLF5 confirm=73*;IEC-6 tox-2=57*
COc1ccc(/C=C2\S/C(=N/S(=O)(=O)c3cccs3)NC2=O)cc1	-3	-20	1	-2	2	3	.
O=C(CN1C(=O)c2ccccc2S1(=O)=O)c1ccccc1F	.	8	.	.	.	2	.
O=C(O)c1cccc(N/N=C/c2ccc(OC(F)(F)F)cc2)c1	.	71*	.	.	.	-3	.	KLF5 confirm=67*;IEC-6 tox-2=5
SMILES	b-catenin transl	KLF5 inh	MT stabilize HCS	Ba/F3 V617F tox	BaF3 tox	IEC-6 tox-1	IEC-6 cytotox cf	others
CN(C)c1cc[n+](CC(=O)Nc2c(Cl)cc(Cl)cc2Cl)cc1	-2	1	2	-2	8	-5	.
CCCCOc1ccc(Br)cc1/C(C)=N/NC1=NCCN1	52*	32	8	80*	75*	83*	66*
Cc1cccc(N2CCN(S(=O)(=O)c3c(C)noc3/C=C/N(C)C)CC2)c1C	.	-26	.	.	.	-4	.
O=C(NNc1ncc(C(F)(F)F)cc1Cl)c1c(Cl)cccc1Cl	.	71*	21*	83*	83*	46*	32*	KLF5 confirm=44;IEC-6 tox-2=14
O=C(Nc1ccccc1F)C1CCN(S(=O)(=O)c2cccc3nonc23)CC1	.	18	.	.	.	0	.
Cc1ccc(NC(=O)NN2CCN(C)CC2)cc1C	.	-18	.	.	.	3	.
COc1ccccc1NC(=O)COC(=O)c1ccccc1OCC(=O)Nc1ccc(SC(F)F)cc1	-1	-11	4	-3	6	-3	.
COc1ccc(C(F)(F)F)cc1N/C=C/c1nnnn1-c1ccc2ccccc2c1	2	1	.	0	4	5	.
COc1cc(/C=N/NS(=O)(=O)c2ccc(C)cc2)ccc1OCc1ccc(C(=O)O)cc1	0	78*	3	-1	3	-4	.	KLF5 confirm=16;IEC-6 tox-2=2
C(=N\Nc1nc2ccccc2[nH]1)/c1ccc2ncccc2c1	2	62*	.	90*	96*	95*	85*	KLF5 confirm=57;IEC-6 tox-2=90*
Cc1ccc(NC(=O)C2CCCN2S(=O)(=O)c2ccc3c(c2)n(C)c(=O)c(=O)n3C)c(C)c1 (configuration not stated)	0	-7	.	-1	3	3	.
Cc1cccc(N(C)S(=O)(=O)c2ccc(-c3cc(C)no3)s2)c1	.	74*	.	.	.	78*	53*	KLF5 confirm=74*;IEC-6 tox-2=55*
Cc1ccc(C(=O)O/N=C(\N)c2ccccn2)c(C)c1	.	108*	.	.	.	7	.	KLF5 confirm=104*;IEC-6 tox-2=-4
CCOC(=O)Cn1cc(Cl)c(=O)c(Cl)c1	-1	-30	.	-2	2	-11	.
O=C(NCCCN1CCCC1=O)c1cccc(S(=O)(=O)N2CCN(c3ccc(F)cc3)CC2)c1	.	-6	.	.	.	0	.
CN1/C(=C\C(=O)CSc2cccc[n+]2[O-])C(C)(C)c2ccccc21	2	-21	7	8	23	104*	-7
NS(=O)(=O)c1ccc(N=Nc2ccc(O)c3ncccc23)cc1	.	80*	.	.	.	46*	4	KLF5 confirm=74*;IEC-6 tox-2=3
Cc1ccccc1Nc1scc(-c2ccc(Cl)cc2)[n+]1-c1ccccc1C	-4	-6	2	-1	2	-4	.
O=C(NCc1ccccc1)C1=C[C@@H](c2csc3ccccc23)C[C@@H](OCCCCO)O1	7	70*	1	25*	57*	30*	16	KLF5 confirm=61;IEC-6 tox-2=7
Cc1cc(C)c2c(n1)SCC(=O)N2CC(=O)Nc1ccccc1Cl	.	0	.	.	.	3	.
CCOc1ccc(Nc2cc(C)c3ccccc3n2)cc1	.	-27	.	.	.	2	.
Cc1csc(NC(=O)c2cc3c(s2)CCCC3)n1	2	-43	3	6	8	9	.
COC(=O)c1ccc(C(=O)NC2CCCc3c2cnn3-c2ccc(C)c(C)c2)cc1 (configuration not stated)	.	68*	.	.	.	76*	58*	KLF5 confirm=76*;IEC-6 tox-2=55*
